Source: PubChem
The list is not random: actives were taken first. Their share in the collection is about 1.7%.
SR-BI HDL uptake: inhibitors of SR-BI mediated HDL lipid uptake, primary screen, ldlA[mSR-BI] cells, fluorescence, single point; AID 488896, 2010; hit rate 0.96% among 320,000; ldlA[mSR-BI] CHO cells, DiI-HDL uptake fluorescence, 3 h; Scavenger receptor class B member 1 (Mus musculus), Q61009; inhibition, % at 12.5 µM;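 active means mean replicate inhibition of at least 70% and a set share of replicates each scoring 70 or more; inconclusive means meets just one of the two criteria; inactive means fails both criteria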;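 further: 0% = median of neutral control wells and 100% = median of positive control wells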
Target sequence (Q61009 whole entry, looked up): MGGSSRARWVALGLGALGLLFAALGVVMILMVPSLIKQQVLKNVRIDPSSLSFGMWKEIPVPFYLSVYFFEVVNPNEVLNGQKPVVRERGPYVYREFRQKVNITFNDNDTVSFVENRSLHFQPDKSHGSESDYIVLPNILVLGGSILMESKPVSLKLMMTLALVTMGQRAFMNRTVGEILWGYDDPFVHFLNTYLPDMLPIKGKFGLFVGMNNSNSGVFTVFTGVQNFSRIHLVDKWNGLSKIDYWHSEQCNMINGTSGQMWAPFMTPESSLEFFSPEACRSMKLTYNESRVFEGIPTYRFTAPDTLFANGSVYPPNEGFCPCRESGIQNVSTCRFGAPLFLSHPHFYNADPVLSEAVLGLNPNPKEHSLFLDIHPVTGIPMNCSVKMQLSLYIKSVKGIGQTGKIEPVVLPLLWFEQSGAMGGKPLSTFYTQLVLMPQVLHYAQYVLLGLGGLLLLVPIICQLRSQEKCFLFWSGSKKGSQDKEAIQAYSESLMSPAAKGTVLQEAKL
C2C12 statin: suppressors of statin myotoxicity in C2C12 myotubes, primary screen, cell-based, single point, plate reader; C2C12 myotubes + simvastatin, ATP luminescence, 48 h; scaled: DMSO 0, geranylgeraniol control 100; hit rate 0.78% among 330,000; rescue of ATP level, % at 7.49 µM;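 active means mean ATP rescue above about 67%, or every replicate alone reaching that limit, limit read from the data, passing the limit was not always enough; inconclusive means no clear call, values can overlap the other calls; inactive means mean under the limit and some replicate under it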;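 further: myotubes were challenged with 10 µM simvastatin during compound exposure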
SR-BI uptake up: activators of SR-BI mediated DiI-HDL uptake, primary screen, ldlA[mSR-BI] CHO cells, DiI fluorescence; 3 h; 100 = double the neutral-control signal; activation, % at 12.5 µM; hit rate 0.096% among 320,000;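 active means mean replicate activation of at least 60% and every replicate at or above 60%; inconclusive means mean or all-replicate condition met, but not both; inactive means mean below 60% and not all replicates reaching 60%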;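 further: 0% = median plate neutral-control signal and 100% = twice that signal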
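Test system: SR-BI-overexpressing, LDLR-lacking CHO cells; Also added: labelled HDL, 10 µg/mL; Measured by: bottom-read cell fluorescence after medium removal, ex 550/em 595 nm; Timing: 3 h uptake period with compound, 37 °C; Buffer or medium: F12, 0.5% BSA, 25 mM HEPES; Doses: single compound concentration, delivered by pin transfer.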
Vif imaging: HIV Vif self-association inhibitors, primary screen, imaging, HEK293T, single point | HEK293T cells, Vif self-association by quenched fluorescence, 24 h | inhibition, % at 7.49 µM | hit rate 0.35% among 340,000; in the data active means inhibition above about 50%, passing the limit was not always enough; inconclusive means no clear call, values can overlap the other calls; inactive means below about 31%
Starred values were filed as active, the others as inactive.

For COCC(=O)Nc1ccc2c(c1)C(=O)N(C)C[C@H](OC)[C@@H](C)CN(C(=O)Cc1cccnc1)[C@H](C)CO2 the results were C2C12 statin -3.
O=C(/C=C/NNC(=O)c1ccccc1O)c1ccccc1 was read as SR-BI HDL uptake 114*, C2C12 statin 32, SR-BI uptake up -114 and Vif imaging -9.
For O=C(CCCCCN1C(=O)c2ccccc2C1=O)Nc1ccccc1 the results were SR-BI HDL uptake -31, C2C12 statin 0, SR-BI uptake up 31 and Vif imaging 6.
For CCCc1cc(C(=O)OC)c2ccccc2n1 the results were SR-BI HDL uptake -77, SR-BI uptake up 77* and Vif imaging 2.
CC=Cc1ccc2n(c1=O)C[C@@H]1[C@@H](CO)[C@H](C(=O)N3CCc4ccccc4C3)[C@H]2N1Cc1ccncc1 (mixture of isomers) was read as C2C12 statin 0.
For Cc1cccc(N(C(=O)CS(=O)CC(=O)Nc2ccc3c(c2)OCO3)C(C)C(=O)NC2CCCC2)c1C (configuration not stated) the results were Vif imaging 2.
CCN(CC)c1ccc(/C=C(/C#N)c2nc3ccc(C)cc3[nH]2)c(OC(C)C)c1 was read as SR-BI HDL uptake 102*, C2C12 statin -65 and SR-BI uptake up -102.
`CSc1nsc(/C=C/Nc2ccc(Cl)cc2)c1C#N` gave SR-BI HDL uptake 57, C2C12 statin 125*, SR-BI uptake up -57 and Vif imaging -5.
Screening Cc1ccc(NC(=O)CCn2c(=O)c3cccn3c3ccccc32)c(C)c1 returned SR-BI HDL uptake 48, C2C12 statin -8, SR-BI uptake up -48 and Vif imaging 2.
CCCn1nnc(NC(=O)C(c2ccccc2)c2ccccc2)n1 was read as SR-BI HDL uptake 3, C2C12 statin 14, SR-BI uptake up -3 and Vif imaging 50*.
`CC=Cc1ccc2n(c1=O)C[C@H]1[C@H](CO)[C@@H](C(=O)NCCC)N(Cc3cccnc3)[C@@H]21` (mixture of isomers) gave C2C12 statin 13.
Screening C=CCn1c(=O)[nH]c(=O)c2c(N)c(C(=O)c3ccc(OC)cc3)sc21 returned SR-BI HDL uptake 54, C2C12 statin 135*, SR-BI uptake up -54 and Vif imaging -6.
Screening Cc1ccc(C(=O)N2CCSCC2)cc1 returned SR-BI HDL uptake 10, C2C12 statin 103*, SR-BI uptake up -10 and Vif imaging 11.
C[C@H]1CCCCO[C@H](CN(C)C(=O)CCCN(C)C)[C@@H](C)CN([C@@H](C)CO)C(=O)c2cc(NC(=O)CCC(F)(F)F)ccc2O1 was read as C2C12 statin 0.
COc1ccc(/C=c2\s/c(=C/C(=O)c3ccc(C)cc3)[nH]c2=O)c(OC)c1 was read as SR-BI HDL uptake 22, C2C12 statin 2, SR-BI uptake up -22 and Vif imaging 97*.
For Cc1ccc(SCCNC(=S)Nc2cc(C)cc(C)c2)cc1 the results were SR-BI HDL uptake 27, C2C12 statin 117*, SR-BI uptake up -27 and Vif imaging 0.
`Cc1ccc(N=Nc2ccc(O)c(/C=N\NC(=O)c3ccc(N)cc3)c2)cc1C` gave SR-BI HDL uptake 115*, C2C12 statin -2, SR-BI uptake up -115 and Vif imaging 4.
For CC(=O)c1ccc(Nc2nc(-c3sc(C)nc3C)cs2)cc1 the results were C2C12 statin -180 and Vif imaging -7.
Cc1ccc(C(=O)Nc2nnc(NC(=S)Nc3ccccc3)s2)cc1 was read as SR-BI HDL uptake inconclusive, C2C12 statin 3, SR-BI uptake up -70 and Vif imaging -4.
`Nc1nonc1-n1nnc(C(=O)N/N=C/c2cc(Br)ccc2O)c1CNc1ccccc1` gave SR-BI HDL uptake 48, C2C12 statin 58, SR-BI uptake up -48 and Vif imaging -16.
Screening CC1(C)CCC(=O)N2CC[C@H]3c4cc5ccccc5nc4C[C@@H]1[C@H]32 returned SR-BI HDL uptake 1, C2C12 statin 99*, SR-BI uptake up -1 and Vif imaging 9.
Screening COc1ccc(C(=O)Nc2oc(-c3ccccc3)c(-c3ccccc3)c2C#N)cc1OC returned SR-BI HDL uptake 82*, C2C12 statin 6, SR-BI uptake up -82 and Vif imaging -5.
For CCN1CCN(c2cc(C(C)C)nc3c(-c4ccccc4)c(C)nn23)CC1 the results were Vif imaging 0.
Screening CC(=O)c1ccc(NC(=O)COC(=O)CCC(=O)c2cccs2)cc1 returned SR-BI HDL uptake -270, SR-BI uptake up 270* and Vif imaging -10.
C[C@H]1CN([C@@H](C)CO)S(=O)(=O)c2ccc(-c3cccnc3)cc2O[C@H]1CN(C)Cc1cncnc1 was read as C2C12 statin 3.
Screening CCOC(=O)CN1CC23C=CC(O2)C(C(=O)NC2CCCCC2)C3C1=O (configuration not stated) returned SR-BI HDL uptake 2, C2C12 statin 108* and SR-BI uptake up -2.
`O=C(Cn1nc(-c2ccccc2)ccc1=O)Nc1ccc(NC(=O)c2ccccn2)cc1` gave SR-BI HDL uptake 75*, SR-BI uptake up -75 and Vif imaging -2.
For CCOc1ccc(NC(=O)CS(=O)CC(=O)NC2CCCc3ccccc32)cc1 (configuration not stated) the results were SR-BI HDL uptake 74*, C2C12 statin 1, SR-BI uptake up -74 and Vif imaging -4.
`COc1ccc(C(=O)CSc2nnc(CNc3ccc(F)cc3)o2)cc1` gave SR-BI HDL uptake 12, SR-BI uptake up -12 and Vif imaging -11.
O=C(Cn1nc(-c2ccccc2)ccc1=O)Nc1ccc(-n2cnnn2)cc1 was read as SR-BI HDL uptake -116, C2C12 statin -22, SR-BI uptake up 116* and Vif imaging 6.
Screening CCN1c2ccccc2NC2C1C(C(C)=O)C(=O)N2c1ccc(Cl)cc1 (configuration not stated) returned SR-BI HDL uptake -7, C2C12 statin 3, SR-BI uptake up 7 and Vif imaging active.
`C[C@@H](NC(=O)C[C@H]1CC[C@H](NC(=O)c2cccnc2)[C@H](CO)O1)c1ccccc1` gave C2C12 statin -19.
For COc1ccc(NC(=O)Cn2cc(C#N)c3ccccc32)cc1 the results were SR-BI HDL uptake -2, SR-BI uptake up 2 and Vif imaging 0.
For COc1ccc(N2CCN(C(=O)Cn3nnc(-c4ccccc4N)n3)CC2)cc1 the results were SR-BI HDL uptake 83* and SR-BI uptake up -83.
